# Measurements collected from several papers.
# Target: Protein kinase C delta type (PRKCD, Homo sapiens, UniProt Q05655)
SMILES,observed,technique,tested at,remaining binding
Nc1ncc2c(n1)-c1c([nH]c3ccc(C#CC4CC4)cc13)CCCC2,binding,competition with immobilised ligand,1 µM,97%
C[C@@H](c1ccc(-n2cnc3c(N)ncnc32)cc1)N1CCc2nn(C)c(Cc3ccccc3)c2C1=O,binding,competition with immobilised ligand,0.1 µM,100%
F[C@@H]1CCN(c2nccc(-c3cnn4ncccc34)n2)C1,binding,,1 µM,100%
CNC(=O)[C@@H]1CC[C@@H](n2c(-c3ccc4cnccc4c3)nc3ccc(C(=O)NCc4cccc(C(N)=O)c4)cc32)C1,binding,competition with immobilised ligand,1 µM,81%
Cc1cc(C)c(-n2ccn3nc(-c4cccnc4)cc23)cc1NC(=O)c1cc(C#N)cc(S(F)(F)(F)(F)F)c1,cell-free assay,competition with immobilised ligand,0.1 µM,93.1%
CN(C)c1ncc(F)c(-c2cnn3ncccc23)n1,binding,,1 µM,100%
CCCOc1ccc([C@@H]2[C@@H](C(=O)O)[C@H](c3ccc4c(c3)OCO4)CN2CC(=O)Nc2c(CC)cccc2CC)cc1,cell-free assay,competition with immobilised ligand,1 µM,100%
O=C(c1ccc(Nc2nccc(-c3cc4ccccc4s3)n2)cc1)N1CCC(N2CCCC2)CC1,binding,competition with immobilised ligand,1 µM,86%
O=C(N[C@H]1CCCCC/C=C\C2C[C@@]2(C(=O)O)NC(=O)[C@@H]2C[C@@H](Oc3ccncc3)CN2C1=O)OC1CCCC1 (stereo partly drawn),cell-free assay,competition with immobilised ligand,1 µM,100%
C[C@H]1CCN(c2nccc(-c3cnn4ncccc34)n2)C1,binding,,1 µM,100%
O=C(c1ccc(Nc2ncc(Cl)c(-c3ccc(Cl)s3)n2)cc1)N1CCC(N2CCCC2)CC1,binding,competition with immobilised ligand,1 µM,48%
N[C@H]1CCN(c2nccc(-c3cnn4ncccc34)n2)C1,binding,,1 µM,100%
O=C(NCc1ncc(C(F)(F)F)cc1Cl)c1ccc2c(c1)C1(CCS(=O)(=O)CC1)[C@@H](C1CC1)N2S(=O)(=O)c1ccc(F)cc1,cell-free assay,competition with immobilised ligand,1 µM,100%
c1cnn2ncc(-c3ccnc(N4CCC45COC5)n3)c2c1,binding,,1 µM,100%
O=C(NCC1CCOCC1)c1n[nH]cc1NC(=O)c1c(F)cccc1F,binding,competition with immobilised ligand,1 µM,100%
COc1cnc(Nc2cccc(S(N)(=O)=O)c2)nc1N1CCN(c2ccccc2)CC1,binding,competition with immobilised ligand,1 µM,100%
COc1ccc2c(O[C@@H]3C[C@H]4C(=O)N[C@]5(C(=O)O)CC5/C=C\CCCCC[C@H](NC(=O)OC5CCCC5)C(=O)N4C3)cc(-c3csc(NC(=O)C(C)C)n3)nc2c1C (stereo partly drawn),cell-free assay,competition with immobilised ligand,1 µM,84%
CN(CCCC(F)(F)F)c1nccc(-c2cnn3ncccc23)n1,binding,,1 µM,90%
COc1ncc2cc3ccccc3nc2c1C#N,cell-free assay,competition with immobilised ligand,5 µM,75%
O=C1NC(c2ccccn2)Sc2ccccc21 (stereo not drawn),cell-free assay,competition with immobilised ligand,1 µM,71%
O=C(c1ccc(Nc2ncc(Cl)c(-c3cc4ccccc4s3)n2)cc1)N1CCC(N2CCCC2)CC1,binding,competition with immobilised ligand,1 µM,32%
